The source made the active and inactive calls. No cut-off for these calls is given here.

In assay [1] the target is T1, Adenosine receptor A1 (Homo sapiens, UniProt P30542).
T1 sequence (P30542 whole entry): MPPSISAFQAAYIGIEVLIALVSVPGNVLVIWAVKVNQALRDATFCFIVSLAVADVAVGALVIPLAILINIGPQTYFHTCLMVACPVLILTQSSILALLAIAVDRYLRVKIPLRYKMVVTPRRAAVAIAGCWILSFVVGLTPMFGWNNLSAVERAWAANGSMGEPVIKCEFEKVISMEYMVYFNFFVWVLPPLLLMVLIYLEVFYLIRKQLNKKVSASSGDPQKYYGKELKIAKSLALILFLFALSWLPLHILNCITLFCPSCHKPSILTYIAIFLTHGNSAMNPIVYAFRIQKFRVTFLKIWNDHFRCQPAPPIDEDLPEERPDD
Kind of assay: Displacement of [3H]DPCPX from human adenosine A1 receptor expressed in CHO cell membrane after 180 mins. It counts as cell membranes. (In general: Displacement assays read how much labelled ligand stays bound in the presence of the test substance.)

For assay [2], the system named is CHO. Kind of assay: Effect on cAMP production in adenosine receptor-deficient wild type CHO cells. Type of assay: functional, cell-based. Particulars: Cricetulus griseus.
The target of assay [3] is Adenosine receptor A2a (Homo sapiens, UniProt P29274). Kind of assay: Displacement of [3H]NECA from human adenosine A2A receptor expressed in CHO cell membrane after 90 mins. Type of assay: cell membranes.
The target in assay [4] is T2, Adenosine receptor A3 (Homo sapiens, UniProt P0DMS8).
T2 sequence (P0DMS8 whole entry): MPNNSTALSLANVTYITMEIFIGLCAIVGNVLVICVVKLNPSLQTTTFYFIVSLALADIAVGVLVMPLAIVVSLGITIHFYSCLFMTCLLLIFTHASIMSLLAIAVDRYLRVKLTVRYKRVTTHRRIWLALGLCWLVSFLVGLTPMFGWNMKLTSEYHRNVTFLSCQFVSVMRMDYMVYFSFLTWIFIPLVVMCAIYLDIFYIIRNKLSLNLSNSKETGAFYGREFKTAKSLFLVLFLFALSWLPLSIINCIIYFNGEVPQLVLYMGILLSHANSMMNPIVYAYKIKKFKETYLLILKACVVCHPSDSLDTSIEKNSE
Kind of assay: Displacement of [125I]AB-MECA from human adenosine A3 receptor expressed in CHO cell membrane after 90 mins. Type of assay: cell membranes.

In assay [5] the target is T1, Adenosine receptor A1. Kind of assay: (§1) Antagonist activity at human recombinant adenosine A1 receptor expressed in CHO cells assessed as inhibition of NECA-mediated reduction of intracellular [3H]-cAMP accumulation incubated for 15 mins prior to NECA induction measured after 30 mins by liquid scintillation spectrometric analysis in presence of forskolin. It counts as functional, cell-based. In outline:
(§2)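 CHO cells stably expressing human A1 receptor were plated for 24 h, then preincubated 15 min at 37 °C in DMEM with ADA (1 U/mL) and Ro20-1724 (20 µM). Compound (1 nM–10 µM) was added for 15 min, then 10 nM NECA with 1 µM forskolin for 15 min. Lysis was in 0.4 N HCl. cAMP was measured by [3H]cAMP competition with bovine adrenal binding protein, as % of forskolin level. IC50 from ≥3 experiments, duplicates.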
A general note: cAMP levels reflect the balance of adenylyl cyclase and phosphodiesterase activity.

For assay [6], the target named is T3, Adenosine receptor A1 (Homo sapiens) (UniProt P30542).
T3 sequence (whole entry): T1 sequence (P30542 whole entry)
The assay is described as §1. Type of assay: functional, cell-based. In outline:
as §2

Chain of Adenosine receptor A2a (P29274 whole entry): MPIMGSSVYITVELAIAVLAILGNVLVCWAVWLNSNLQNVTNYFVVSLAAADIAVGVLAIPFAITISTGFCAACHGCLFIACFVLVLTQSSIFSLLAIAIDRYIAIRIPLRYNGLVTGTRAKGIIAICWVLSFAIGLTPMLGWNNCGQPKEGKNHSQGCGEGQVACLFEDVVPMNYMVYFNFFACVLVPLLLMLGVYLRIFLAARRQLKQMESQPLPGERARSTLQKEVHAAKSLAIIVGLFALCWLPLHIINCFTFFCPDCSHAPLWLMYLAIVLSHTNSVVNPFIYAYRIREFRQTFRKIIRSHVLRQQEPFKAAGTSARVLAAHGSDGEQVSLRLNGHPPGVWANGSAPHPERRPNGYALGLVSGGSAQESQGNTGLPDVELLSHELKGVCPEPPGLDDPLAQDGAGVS

As a reminder, the Ki is the equilibrium dissociation constant of an inhibitor or competing ligand from its target. A higher Ki goes with lower affinity. As for `O=C(C(=O)c1cn(Cc2ccccc2)c2ccccc12)c1cccs1`, the results for the Ki in assay [1], in assay [3] and in assay [4] were over 10000 nM, over 10000 nM and over 1000 nM, respectively. Besides, the result in assay [2] was inactive.

Regarding `O=C(Nc1ccccc1)C(=O)c1cn(Cc2ccccc2)c2ccccc12`, the Ki in assay [1] is over 10000 nM; in assay [3], over 10000 nM; in assay [4], over 1000 nM. The outcome in assay [2] was inactive.

Broadly, the IC50 is the concentration that inhibits the measured activity by half. For the compound `O=C(C(=O)c1cn(Cc2ccccc2)c2ccccc12)c1ccccc1`, the Ki in assay [1] was 162 nM; in assay [3], over 10000 nM; in assay [4], over 1000 nM. Besides, the half-inhibitory concentration (IC50) in assay [5] worked out at 404 nM. In addition, the inhibition entry in assay [6] was “Dose-dependent effect”. The outcome in assay [2] was inactive.

For the compound `O=C(NCc1ccccc1)C(=O)c1cn(Cc2ccccc2)c2ccccc12`, the result in assay [2] was inactive.

As for `O=C(NCc1ccccc1)c1cn(Cc2ccccc2)c2ccccc12`, the figures for the Ki in assay [1], in assay [3] and in assay [4] were over 10000 nM, over 10000 nM and over 1000 nM, respectively. Further, the result in assay [2] was inactive.

With `O=C(Nc1ccccc1)c1cn(Cc2ccccc2)c2ccccc12`, the values for the inhibitory constant (Ki) in assay [1], in assay [3] and in assay [4] were over 10000 nM, over 10000 nM and over 1000 nM, respectively. Further, the result in assay [2] was inactive.

With `O=C(C(=O)c1cn(Cc2ccccc2)c2ccccc12)c1ccco1`, the Ki was 343 nM in assay [1], over 10000 nM in assay [3] and over 1000 nM in assay [4]. In addition, the 50% inhibitory concentration (IC50) in assay [5] worked out at 291 nM. In addition, the inhibition entry in assay [6] was “Dose-dependent effect”. Also, the outcome in assay [2] was inactive.

The values above are taken from ChEMBL document CHEMBL2434872, “Modulation of A2B adenosine receptor by 1-Benzyl-3-ketoindole derivatives” (Eur J Med Chem, 2013).
